Experiments:
[1] = tested on: MCF7; assay: In vitro cytotoxicity against hormone-responsive MCF-7 cell line.; type: functional, cell-based; conditions: Homo sapiens
Outline: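 MCF-7 cells kept in DMEM with L-glutamine, gentamycin, fungisone, insulin and 5% FBS. For the assay, 5 × 10³ cells/well were plated in DMEM with 2% carbon-stripped FBS and held 24 h at 37 °C. Compounds were then added in fresh medium for 24 h. Viable cells were read by MTT, triplicate wells per concentration, and IC50 was taken from four concentrations.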

[2] = (§1) Inhibition of calmodulin-dependent Phosphodiesterase
Outline: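 Calmodulin-dependent cAMP phosphodiesterase assayed with cyclic [8-3H]AMP as substrate. Tritiated AMP was converted to adenosine by snake venom 5'-nucleotidase, and nucleosides were separated from substrate on Dowex anion exchange resin with 3 mM acetic acid. Basal, calmodulin-independent activity was taken with 1 mM EGTA. Compounds were added in DMSO at several concentrations. IC50 is the mean of triplicates ± standard error.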

[3] = as §1; remark: listed apart in the source

IC50 [2] [nM]	SMILES	IC50 [1] [µM]	IC50 [3] [µM]
1400	CC/C(=C(\c1ccc(I)cc1)c1ccc(OCCCN(C)C)cc1)c1ccccc1	–	–
1000	CC/C(=C(\c1ccc(I)cc1)c1ccc(OCCCCN2CCCC2)cc1)c1ccccc1	4	–
1300	CC/C(=C(\c1ccc(I)cc1)c1ccc(OCCCCN(C)C)cc1)c1ccccc1	–	–
1100	CC/C(=C(\c1ccc(I)cc1)c1ccc(OCCCN2CCCC2)cc1)c1ccccc1	4.5	–
3700	CCCCc1ccc(/C(=C(\CC)c2ccccc2)c2ccc(OCCN(C)C)cc2)cc1	–	–
4600	C#Cc1ccc(/C(=C(\CC)c2ccccc2)c2ccc(OCCN(C)C)cc2)cc1	–	–
3300	C#Cc1ccc(/C(=C(\CC)c2ccccc2)c2ccc(OCCN3CCCC3)cc2)cc1	14.7	–
2300	CC/C(=C(\c1ccc(I)cc1)c1ccc(OCCN(C)C)cc1)c1ccccc1	–	–
1800	CCCCc1ccc(/C(=C(\CC)c2ccccc2)c2ccc(OCCN3CCCC3)cc2)cc1	–	–
1500	CC/C(=C(\c1ccc(I)cc1)c1ccc(OCCN2CCCC2)cc1)c1ccccc1 [IDOXIFENE]	7.3	–
–	CC/C(=C(\c1ccccc1)c1ccc(OCCN(C)C)cc1)c1ccccc1 [TAMOXIFEN]	14	6.8

SMILES	IC50 [2] [nM]	IC50 [1] [µM]	IC50 [3] [µM]
CC/C(=C(\c1ccc(O)cc1)c1ccc(OCCN(C)C)cc1)c1ccccc1	19000	15.5	–

Source: ChEMBL document CHEMBL1128750 (J Med Chem, 1995)
